Reference: ChEMBL document CHEMBL1141003, “Carbon analogs of antifungal dioxane-triazole derivatives: synthesis and in vitro activities” (Bioorg Med Chem Lett, 2008)
In brackets after ≈: the same amount, converted by molar mass.

What was measured:
Cryptococcus neoformans = assay: Antimicrobial activity against Cryptococcus neoformans TIMM 1855 by broth microdilution method; format: functional
How it was run: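 NCCLS broth microdilution MIC determination at 35 °C for Cryptococcus neoformans.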

Aspergillus fumigatus [1] = assay: Antimicrobial activity against Aspergillus fumigatus SANK 10569 by broth microdilution method; format: functional
How it was run: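 Broth microdilution following NCCLS guidelines. Aspergillus strains incubated at 30 °C in RPMI1640 medium. The MIC was read as the endpoint.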

Candida albicans [2] = assay: Antimicrobial activity against Candida albicans ATCC 64550 by broth microdilution method; format: functional
How it was run: (§1)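 MICs were determined by NCCLS-guideline broth microdilution in RPMI1640 medium at 35 °C against Candida strains.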

Candida albicans [3] = assay: Antimicrobial activity against Candida albicans TIMM 3164 by broth microdilution method; format: functional; how it was run: as §1
Aspergillus fumigatus [4] = assay: Antimicrobial activity against Aspergillus fumigatus ATCC 26430 by broth microdilution method
Candida albicans [5] = assay: Antimicrobial activity against Candida albicans ATCC 24433 by broth microdilution method; format: functional; how it was run: as §1
Candida parapsilosis = assay: Antimicrobial activity against Candida parapsilosis ATCC 90018 by broth microdilution method; format: functional; conditions: Lodderomyces parapsilosis; how it was run: as §1
Nakaseomyces glabratus = assay: Antimicrobial activity against Candida glabrata ATCC 90030 by broth microdilution method; format: functional; how it was run: as §1
Aspergillus flavus = assay: Antimicrobial activity against Aspergillus flavus SANK 18497 by broth microdilution method
Candida albicans [6] = assay: Antimicrobial activity against Candida albicans SANK 51486 by broth microdilution method; format: functional; how it was run: as §1
Pichia kudriavzevii = assay: Antimicrobial activity against Candida krusei ATCC 6258 by broth microdilution method; format: functional; how it was run: as §1
Candida tropicalis = assay: Antimicrobial activity against Candida tropicalis ATCC 750 by broth microdilution method; format: functional; how it was run: as §1
Candida albicans [7] = assay: Antimicrobial activity against Candida albicans 427 infected ddY mouse assessed as survival at 20 mg/kg, po administered after 1 hr, 4 hrs, 24 hrs of infection; format: functional
How it was run: (§2)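 ddY mice (n = 10) infected systemically by intravenous injection of C. albicans 427, 5.5 × 10⁶ CFU/mouse. Treatment 20 mg/kg/administration, given 1, 4 and 24 h after infection, orally or ip as per line. Survival recorded 21 days after administration.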

Mus musculus = assay: Toxicity in ddY mouse at 500 mg/kg, po once daily for 4 days; conditions: in vivo, 96 h
Candida albicans [8] = assay: Antimicrobial activity against Candida albicans 427 infected ddY mouse assessed as survival at 20 mg/kg, ip administered after 1 hr, 4 hrs, 24 hrs of infection; format: functional; conditions: route intraperitoneal; how it was run: as §2
Candida albicans [9] = assay: Antimicrobial activity against Candida albicans 427 infected ddY mouse assessed as survival rate at 20 mg/kg, po administered after 1 hr, 4 hrs, 24 hrs of infection; format: functional; how it was run: as §2

Molecule `C[C@@H](S[C@H]1CO[C@H](c2ccc(C(F)(F)F)cc2)OC1)[C@](O)(Cn1cncn1)c1ccc(F)cc1F` has an MIC (Cryptococcus neoformans) of 0.031 µg/mL (≈ 0.0601 µM), an MIC (Aspergillus fumigatus [1]) of 1 µg/mL (≈ 1.94 µM) and an MIC (Candida albicans [2]) of 1 µg/mL (≈ 1.94 µM). The MIC (Candida albicans [3]) was 0.063 µg/mL (≈ 0.122 µM), the MIC (Aspergillus fumigatus [4]) was 1 µg/mL (≈ 1.94 µM) and the MIC (Candida albicans [5]) was 0.016 µg/mL (≈ 0.031 µM). For the same molecule, the MIC (Candida parapsilosis) was 0.031 µg/mL (≈ 0.0601 µM), the MIC (Nakaseomyces glabratus) was 1 µg/mL (≈ 1.94 µM) and the MIC (Aspergillus flavus) was 2 µg/mL (≈ 3.88 µM). For the same molecule, the MIC (Candida albicans [6]) was at most 0.008 µg/mL, the MIC (Pichia kudriavzevii) was 0.25 µg/mL (≈ 0.485 µM) and the MIC (Candida tropicalis) was 0.5 µg/mL (≈ 0.97 µM).
For `C[C@@H](C[C@H]1CO[C@H](/C=C/C=C/c2ccc(C(F)(F)F)cc2)OC1)[C@](O)(Cn1cncn1)c1ccc(F)cc1F.O=C(O)C(=O)O`, the MIC (Cryptococcus neoformans) was 0.016 µg/mL, the MIC (Aspergillus fumigatus [1]) was 0.125 µg/mL and the MIC (Candida albicans [2]) was 0.5 µg/mL. For the same molecule, the MIC (Candida albicans [3]) was 0.016 µg/mL, the MIC (Aspergillus fumigatus [4]) was 0.125 µg/mL and the Survival (Candida albicans [7]) was 21 days. The Activity (Mus musculus) was “Non-toxic”, the MIC (Candida albicans [5]) was 0.016 µg/mL and the MIC (Candida parapsilosis) was 0.031 µg/mL. The MIC (Nakaseomyces glabratus) was 1 µg/mL, the MIC (Aspergillus flavus) was 0.5 µg/mL and the MIC (Candida albicans [6]) was at most 0.008 µg/mL. For the same molecule, the MIC (Pichia kudriavzevii) was 0.063 µg/mL, the Survival (Candida albicans [8]) was 21 days and the MIC (Candida tropicalis) was 0.125 µg/mL.
`C[C@@H](C[C@H]1CO[C@H](/C=C/c2ccc(C(F)(F)F)cc2)OC1)[C@](O)(Cn1cncn1)c1ccc(F)cc1F.O=C(O)C(=O)O` showed an MIC (Cryptococcus neoformans) of 0.016 µg/mL, an MIC (Aspergillus fumigatus [1]) of 0.25 µg/mL and an MIC (Candida albicans [2]) of 1 µg/mL. It also gave an MIC (Candida albicans [3]) of 0.016 µg/mL, an MIC (Aspergillus fumigatus [4]) of 0.25 µg/mL and an MIC (Candida albicans [5]) of 0.031 µg/mL. It also gave an MIC (Candida parapsilosis) of 0.031 µg/mL, an MIC (Nakaseomyces glabratus) of 1 µg/mL and an MIC (Aspergillus flavus) of 0.5 µg/mL. It also gave an MIC (Candida albicans [6]) of at most 0.008 µg/mL, an MIC (Pichia kudriavzevii) of 0.063 µg/mL and an MIC (Candida tropicalis) of 0.125 µg/mL.
Molecule `C[C@@H](C[C@H]1CO[C@H](c2ccc(C(F)(F)F)cc2)OC1)[C@](O)(Cn1cncn1)c1ccc(F)cc1F.O=C(O)C(=O)O` has an MIC (Cryptococcus neoformans) of 0.031 µg/mL, an MIC (Aspergillus fumigatus [1]) of 0.25 µg/mL and an MIC (Candida albicans [2]) of 0.5 µg/mL. The MIC (Candida albicans [3]) was 0.016 µg/mL, the MIC (Aspergillus fumigatus [4]) was 0.25 µg/mL and the MIC (Candida albicans [5]) was 0.016 µg/mL. For the same molecule, the MIC (Candida parapsilosis) was 0.016 µg/mL, the MIC (Nakaseomyces glabratus) was 1 µg/mL and the MIC (Aspergillus flavus) was 1 µg/mL. The MIC (Candida albicans [6]) was at most 0.008 µg/mL, the MIC (Pichia kudriavzevii) was 0.125 µg/mL and the MIC (Candida tropicalis) was 0.125 µg/mL.
Molecule `C[C@@H](S[C@H]1CO[C@H](/C=C/C=C/C=C/c2ccc(C(F)(F)F)cc2)OC1)[C@](O)(Cn1cncn1)c1ccc(F)cc1F.O=C(O)C(=O)O` has an MIC (Cryptococcus neoformans) of 0.5 µg/mL, an MIC (Aspergillus fumigatus [1]) of 2 µg/mL and an MIC (Candida albicans [2]) of over 4 µg/mL. The MIC (Candida albicans [3]) was 1 µg/mL, the MIC (Aspergillus fumigatus [4]) was 2 µg/mL and the MIC (Candida albicans [5]) was 0.25 µg/mL. The MIC (Candida parapsilosis) was 0.25 µg/mL, the MIC (Nakaseomyces glabratus) was over 4 µg/mL and the MIC (Aspergillus flavus) was 4 µg/mL. The MIC (Candida albicans [6]) was 0.031 µg/mL, the MIC (Pichia kudriavzevii) was 1 µg/mL and the MIC (Candida tropicalis) was 2 µg/mL.
`C[C@@H](S[C@H]1CO[C@H](/C=C/C=C/c2ccc(C(F)(F)F)cc2)OC1)[C@](O)(Cn1cncn1)c1ccc(F)cc1F.O=C(O)C(=O)O` gave an MIC (Cryptococcus neoformans) of 0.016 µg/mL, an MIC (Aspergillus fumigatus [1]) of 0.25 µg/mL and an MIC (Candida albicans [2]) of 1 µg/mL. The MIC (Candida albicans [3]) was 0.125 µg/mL, the MIC (Aspergillus fumigatus [4]) was 0.25 µg/mL and the MIC (Candida albicans [5]) was 0.125 µg/mL. For the same molecule, the MIC (Candida parapsilosis) was 0.063 µg/mL, the MIC (Nakaseomyces glabratus) was 1 µg/mL and the MIC (Aspergillus flavus) was 0.5 µg/mL. The MIC (Candida albicans [6]) was 0.016 µg/mL, the MIC (Pichia kudriavzevii) was 0.25 µg/mL and the MIC (Candida tropicalis) was 0.125 µg/mL.
`OC(Cn1cncn1)(Cn1cncn1)c1ccc(F)cc1F` [FLUCONAZOLE] was tested, and the MIC (Cryptococcus neoformans) was over 4 µg/mL, the MIC (Aspergillus fumigatus [1]) was over 4 µg/mL and the MIC (Candida albicans [2]) was over 4 µg/mL. The MIC (Candida albicans [3]) was over 4 µg/mL, the MIC (Aspergillus fumigatus [4]) was over 4 µg/mL and the MIC (Candida albicans [5]) was 0.5 µg/mL (≈ 1.63 µM). It also gave an MIC (Candida parapsilosis) of 0.5 µg/mL (≈ 1.63 µM), an MIC (Nakaseomyces glabratus) of over 4 µg/mL and an Activity (Candida albicans [9]) of 60%. The MIC (Aspergillus flavus) was over 4 µg/mL, the MIC (Candida albicans [6]) was 0.25 µg/mL (≈ 0.816 µM) and the MIC (Pichia kudriavzevii) was over 4 µg/mL. The MIC (Candida tropicalis) was 2 µg/mL (≈ 6.53 µM).
`CCC(C)n1ncn(-c2ccc(N3CCN(c4ccc(OCC5COC(Cn6cncn6)(c6ccc(Cl)cc6Cl)O5)cc4)CC3)cc2)c1=O` (centres undefined) [ITRACONAZOLE] gave an MIC (Cryptococcus neoformans) of 0.25 µg/mL (≈ 0.354 µM), an MIC (Aspergillus fumigatus [1]) of 0.25 µg/mL (≈ 0.354 µM) and an MIC (Candida albicans [2]) of 1 µg/mL (≈ 1.42 µM). The MIC (Candida albicans [3]) was 0.25 µg/mL (≈ 0.354 µM), the MIC (Aspergillus fumigatus [4]) was 0.25 µg/mL (≈ 0.354 µM) and the MIC (Candida albicans [5]) was 0.125 µg/mL (≈ 0.177 µM). The MIC (Candida parapsilosis) was 0.125 µg/mL (≈ 0.177 µM), the MIC (Nakaseomyces glabratus) was 1 µg/mL (≈ 1.42 µM) and the MIC (Aspergillus flavus) was 0.5 µg/mL (≈ 0.709 µM). The MIC (Candida albicans [6]) was 0.031 µg/mL (≈ 0.0439 µM), the MIC (Pichia kudriavzevii) was 0.5 µg/mL (≈ 0.709 µM) and the MIC (Candida tropicalis) was 0.5 µg/mL (≈ 0.709 µM).
With `C[C@@H](S[C@H]1CO[C@H](/C=C/c2ccc(C(F)(F)F)cc2)OC1)[C@](O)(Cn1cncn1)c1ccc(F)cc1F` the MIC (Cryptococcus neoformans) was 0.016 µg/mL (≈ 0.0295 µM), the MIC (Aspergillus fumigatus [1]) was 0.25 µg/mL (≈ 0.462 µM) and the MIC (Candida albicans [2]) was 2 µg/mL (≈ 3.69 µM). It also gave an MIC (Candida albicans [3]) of 0.125 µg/mL (≈ 0.231 µM), an MIC (Aspergillus fumigatus [4]) of 0.25 µg/mL (≈ 0.462 µM) and an MIC (Candida albicans [5]) of 0.063 µg/mL (≈ 0.116 µM). The MIC (Candida parapsilosis) was 0.031 µg/mL (≈ 0.0572 µM), the MIC (Nakaseomyces glabratus) was 1 µg/mL (≈ 1.85 µM) and the MIC (Aspergillus flavus) was 1 µg/mL (≈ 1.85 µM). It also gave an MIC (Candida albicans [6]) of 0.016 µg/mL (≈ 0.0295 µM), an MIC (Pichia kudriavzevii) of 0.25 µg/mL (≈ 0.462 µM) and an MIC (Candida tropicalis) of 0.031 µg/mL (≈ 0.0572 µM).
For `C[C@@H](C[C@H]1CO[C@H](/C=C/C=C/C=C/c2ccc(C(F)(F)F)cc2)OC1)[C@](O)(Cn1cncn1)c1ccc(F)cc1F.O=C(O)C(=O)O`, the MIC (Cryptococcus neoformans) was 0.125 µg/mL, the MIC (Aspergillus fumigatus [1]) was 0.5 µg/mL and the MIC (Candida albicans [2]) was 0.5 µg/mL. For the same molecule, the MIC (Candida albicans [3]) was 0.125 µg/mL, the MIC (Aspergillus fumigatus [4]) was 0.5 µg/mL and the MIC (Candida albicans [5]) was 0.125 µg/mL. The MIC (Candida parapsilosis) was 0.125 µg/mL, the MIC (Nakaseomyces glabratus) was 2 µg/mL and the MIC (Aspergillus flavus) was 1 µg/mL. It also gave an MIC (Candida albicans [6]) of 0.031 µg/mL, an MIC (Pichia kudriavzevii) of 0.25 µg/mL and an MIC (Candida tropicalis) of 0.25 µg/mL.
